Assay outcomes: PubChem, Broad Institute
The full list was thinned out, with hits kept by preference.
IDH1 R132H inh: inhibitors of IDH1 R132H reductase, primary screen, biochemical, plate reader, single point; inhibition, % at 10 µM; AID 624101, 2012; Isocitrate dehydrogenase [NADP] cytoplasmic (Homo sapiens), O75874; actives 0.18% (n = 70,000); diaphorase/resazurin fluorescence, 60 min; in the data active = inhibition above about 34%; inconclusive = no clear call, values can overlap the other calls; inactive = below about 11%;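 also: 0% = DMSO and 100% = no enzyme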
Target sequence (O75874 whole entry R132H): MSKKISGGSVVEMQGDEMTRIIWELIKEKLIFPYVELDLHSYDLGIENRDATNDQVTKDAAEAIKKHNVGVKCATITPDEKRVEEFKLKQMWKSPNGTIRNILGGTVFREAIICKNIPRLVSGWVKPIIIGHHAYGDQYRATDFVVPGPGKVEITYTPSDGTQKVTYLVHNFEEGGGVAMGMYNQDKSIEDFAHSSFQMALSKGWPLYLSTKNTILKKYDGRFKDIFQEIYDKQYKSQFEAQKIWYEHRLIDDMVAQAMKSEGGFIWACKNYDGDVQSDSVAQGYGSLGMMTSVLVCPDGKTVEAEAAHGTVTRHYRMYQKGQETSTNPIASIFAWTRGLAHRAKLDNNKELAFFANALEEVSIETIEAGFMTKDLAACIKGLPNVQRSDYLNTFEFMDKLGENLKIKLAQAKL
KDM4C inh: inhibitors of GASC-1 (KDM4C) histone demethylase, primary screen, biochemical, single concentration HTS. inhibition, % at 12.5 µM. GST-KDM4C 2-372, H3K9me3 peptide, LANCE TR-FRET. actives 0.15% (n = 96,000);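 active = mean replicate inhibition above about 25%, with at least 55% of replicates also reaching it, limit read from the data, passing the limit was not always enough; inconclusive = only one of those two conditions met; inactive = neither condition met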
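Test system – GST-tagged GASC-1 (JMJD2C) catalytic fragment, aa 2-372 · Medium – HEPES buffer, pH 7.5, plus ascorbate · Reagent – H3K9me3 peptide with Fe(II)/2OG · Compound – one test concentration per compound · Timing – 30 min reaction, 60 min detection, RT · Technique – TR-FRET with Eu antibody and ULight streptavidin, EDTA stop · Read-out basis – inhibition from TR-FRET ratio decrease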
T cruzi growth: T. cruzi intracellular proliferation inhibitors, primary screen, cell-based, beta-gal Tulahuen parasites, NIH3T3 host, luminescence. actives 5.9% (n = 77,000). inhibition, % at 8.34 µM. T. cruzi beta-gal in NIH3T3, GalScreen luminescence, 90 h. AID 624255, 2012;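 active = mean inhibition above about 93%, with at least 55% of replicates each passing it, limit read from the data, passing the limit was not always enough; inconclusive = only one of those two conditions holds; inactive = neither condition holds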
Starred values were filed as active, the others as inactive; ? = inconclusive; / = no result shown.

SMILES	IDH1 R132H inh	KDM4C inh	T cruzi growth
CCCC#Cc1ccc2c(c1)O[C@@H](CN(C)S(C)(=O)=O)[C@@H](C)CN([C@H](C)CO)S2(=O)=O	29.3	41.2*	48.0
C[C@@H]1CN([C@@H](C)CO)C(=O)c2cc(-c3ccc(C#N)cc3)cnc2O[C@@H]1CN(C)C(=O)Nc1ccccc1	5.8	32.7*	54.9
O=C(CCN1CCCCC1)NCC[C@H]1CC[C@H](NC(=O)Cc2cccnc2)[C@H](CO)O1	79.7*	74.8*	15.4
CN(CCCC(=O)O)c1nc(-c2ccc(F)cc2)cs1	2.9	/	/
CN(C)C(=O)C[C@H]1C[C@@H]2c3cc(N(C)C)ccc3O[C@@H]2[C@@H](CO)O1	-13.2	33.5*	-10.5
C[C@@H]1CN([C@@H](C)CO)S(=O)(=O)c2ccc(C#C[C@@H](C)O)cc2O[C@H]1CN(C)CC1CCCC1	0.3	-0.1	-15.8
CCn1c(SCC(=O)Nc2ccc([N+](=O)[O-])cc2)nnc1-c1ccccc1F	0.4	/	/
COc1ccc([N+](=O)[O-])cc1NC(=O)CN(c1ccc(Cl)cc1C)S(C)(=O)=O	-0.1	/	/
Cc1ccc(OCC(=O)NC(=S)Nc2cc(C(=O)O)ccc2C)cc1	1.2	/	/
Cc1ccccc1S(=O)(=O)N1[C@@H](C#N)[C@@H](c2ccc(-c3ccc(F)cc3)cc2)[C@@H]1CO	/	-2.6	106.8*
CCc1cnc(N2[C@H](C#N)[C@@H](c3ccccc3)[C@H]2CO)s1	/	-1.1	6.5
C[C@@H]1CCCCO[C@H](CN(C)C(=O)C2CCCCC2)[C@@H](C)CN([C@@H](C)CO)C(=O)c2cc(N(C)C)ccc2O1	-1.5	6.1	36.5
COc1cccc(NC(=O)N(C)C[C@@H]2Oc3cc(C#Cc4ccccc4)ccc3S(=O)(=O)N([C@@H](C)CO)C[C@H]2C)c1	/	-1.6	125.2*
COCCNC(=O)C[C@H]1C[C@H]2c3cc(NC(=O)Nc4ccc(C(F)(F)F)cc4)ccc3O[C@H]2[C@H](CO)O1	-0.2	1.3	56.9
CCc1cnc(N2[C@H](C#N)[C@@H](c3ccc(C4=CCCC4)cc3)[C@@H]2CO)s1	/	4.4	85.6
COc1cc(NC(=O)COc2ccccc2Cl)ccc1NC(=O)c1cc2ccccc2o1	0.5	/	/
CC(C(=O)Nc1ccc(I)cc1)N(c1ccc(Cl)cc1)S(C)(=O)=O (stereo not given)	0.2	/	/
C[C@H]1CN([C@@H](C)CO)S(=O)(=O)c2ccc(C3=CCCCC3)cc2O[C@H]1CN(C)Cc1cccnc1	/	0.1	/
CS(=O)(=O)N(CC(=O)Nc1c(F)cccc1F)C1CCCCC1	0.2	/	/
O=C(C1CCOCC1)N1C[C@H]2[C@@H](c3ccccc31)[C@H](CO)N2C(=O)Cc1ccccc1	/	29.4*	51.7
CCOc1ccccc1CN1CCN(Cc2cc(Br)ccc2O)CC1	-0.3	/	/
COc1ccc(NC(=O)CCSc2nnc3scc(-c4ccc(C)cc4)n23)cc1	-0.5	/	/
CC(C)CC#Cc1ccc2c(c1)O[C@H](CN(C)C(=O)C1CCC1)[C@@H](C)CN([C@H](C)CO)S2(=O)=O	/	-0.8	93.4
C[C@@H]1CN([C@@H](C)CO)C(=O)c2cc(NS(=O)(=O)c3ccc(F)cc3)ccc2O[C@@H](C)CCCCO[C@H]1CN(C)Cc1ccccc1	/	0.7	37.6
CC(=O)N(C)C[C@@H]1Oc2cc(Br)ccc2S(=O)(=O)N([C@H](C)CO)C[C@@H]1C	/	-0.1	-2.0
SMILES	IDH1 R132H inh	KDM4C inh	T cruzi growth
COc1cccc(NC(=O)N(C)C[C@H]2Oc3cc(C#Cc4ccccc4)ccc3S(=O)(=O)N([C@@H](C)CO)C[C@H]2C)c1	0.1	0.4	120.1*
CCn1c2ccccc2c2cc(/C=N/NC(=O)CCCCCC(=O)Nc3ccccc3O)ccc21	0.0	/	/
COc1ccc(NC(=O)Nc2ccc3c(c2)C(=O)N([C@H](C)CO)C[C@H](C)[C@@H](CN(C)C(=O)Nc2ccc(OC)cc2)OCCCC[C@@H](C)O3)cc1	/	0.4	-29.8
O=C(CNS(=O)(=O)c1ccccc1)Nc1ccc(Br)cc1F	-0.2	/	/
COc1ccc(C(=O)CSc2nnc(-c3ccc([N+](=O)[O-])cc3)o2)cc1	0.1	/	/
O=C(Cc1ccncc1)NCC[C@H]1CC[C@H](NC(=O)C2CCCC2)[C@H](CO)O1	70.9*	57.5*	/
O=C(C[C@@H]1CC[C@@H]2[C@H](COC[C@@H](O)CN2Cc2cc(F)ccc2F)O1)N[C@H]1CCN(Cc2ccccc2)C1	/	0.1	94.7
COc1cccc(S(=O)(=O)Nc2ccc3c(c2)[C@H]2C[C@@H](CC(=O)O)O[C@H](CO)[C@H]2O3)c1	72.2*	38.5*	14.4
O=C(NCC[C@@H]1CC[C@H](NS(=O)(=O)c2cccc(F)c2)[C@H](CO)O1)C1CCCC1	48.3*	35.7*	/
COc1ccc(-c2ccc3c(c2)O[C@H](CN(C)C(C)=O)[C@@H](C)CN([C@H](C)CO)S3(=O)=O)cc1	53.6*	55.9*	53.2
CC(C)C#Cc1ccc2c(c1)O[C@@H](CN(C)C)[C@@H](C)CN([C@H](C)CO)S2(=O)=O	74.5*	60.3*	/
COC(=O)c1c(NC(=O)COc2ccccc2)sc(C(N)=O)c1C	0.3	/	/
C[C@@H]1CN([C@@H](C)CO)C(=O)c2cc(Br)cnc2O[C@@H]1CN(C)C(=O)C1CCOCC1	19.2	38.8*	-12.6
C[C@H](CO)N1C[C@H](C)[C@@H](CN(C)C(=O)c2ccccn2)Oc2ncc(Br)cc2C1=O	8.0	25.8*	/
CC(C)NC(=O)Nc1ccc2c(c1)CC(=O)N([C@@H](C)CO)C[C@@H](C)[C@H](CN(C)Cc1ccncc1)O2	43.0*	1.2	/
COc1ccc(NC(=O)N(C)C[C@H]2Oc3ncc(C#CCN(C)C)cc3C(=O)N([C@@H](C)CO)C[C@H]2C)cc1	-3.1	4.5	/
O=C(NCCN1CCOCC1)C1CC(c2ccc(Cl)c(Cl)c2)=NO1 (stereo not given)	-0.7	/	/
Cc1ccc(O)c(NC(=O)c2nc3ncccn3n2)c1	-1.3	/	/
COc1ccc(-n2c(SCC(=O)Nc3ccc(Cl)cc3Cl)nnc2-c2ccncc2)cc1	0.7	/	/
O=C(CN1CCOCC1)N[C@H]1CC[C@H](CCNC(=O)C2CCC2)O[C@H]1CO	73.3*	85.4*	57.7
CCN(C[C@@H]1[C@@H](c2ccccc2)[C@@H](CO)N1C(=O)C1CC1)C(=O)NC1CCCC1	/	-2.3	16.2
N#C[C@@H]1[C@@H](c2ccc(C#Cc3cccnc3)cc2)[C@@H](CO)N1C(=O)C1CC1	/	0.1	37.1
C[C@H]1CN([C@@H](C)CO)S(=O)(=O)c2ccc(C#Cc3cccc(F)c3)cc2O[C@@H]1CN(C)C	71.4*	55.2*	24.7
CO[C@@H]1CN(C)C(=O)c2ccc(NC(=O)Nc3c(C)noc3C)cc2OC[C@H](C)N(C)C[C@@H]1C	0.2	51.3*	24.5
